Source: PubChem BioAssay
KCNQ1 act: potentiators or activators of human KCNQ1 potassium channel; B-score at 10 µM; CHO-K1 KCNQ1, thallium flux FluxOR fluorescence; hits give high values; 0.35% of 310,000 active; AID 2648; P51787;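 active = fluorescence ratio B-score, a plate-corrected score, at least three library SD, with initial intensity B-score within 5 SD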
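System: CHO-K1 cells stably expressing KCNQ1 / Medium: assay buffer for compound exposure, DMSO matched across wells / Reagent: thallium- and potassium-containing depolarizing buffer / Compound: one concentration, matched DMSO / Incubation: 20 min compound pretreatment at room temperature / Measured by: kinetic FluxOR fluorescence, 10 s baseline plus 110 s post-stimulus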
Kir21 block: Kir2.1 (mouse) channel inhibition; HEK293-Kir2.1, FluxOR thallium flux fluorescence; hits give low values; B-score at 10 µM; 0.85% of 310,000 active;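 active = fluorescence ratio B-score at or below minus 3 SD of library scores, with starting-brightness B-score within 2 SD, cut at about -4.2 in these data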;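 note: channel flux triggered by added potassium and thallium sulfate stimulus; B-score of peak minus minimum fluorescence over baseline after thallium stimulus; more negative B-score means stronger Kir2.1 block with less thallium influx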
hERG protect: hERG (human) protection from proarrhythmic block. CHO-hERG, FluxOR thallium flux, dofetilide IC70 present. activation (rescue from dofetilide block), less the hit threshold, % at 10 µM. Q12809. 0.51% of 310,000 active;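 active = activation above the mean of controls blocked by dofetilide plus 5 SD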;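 note: thallium influx through hERG after potassium depolarization seen as dye fluorescence rise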
Target sequence (Q12809 whole entry, looked up): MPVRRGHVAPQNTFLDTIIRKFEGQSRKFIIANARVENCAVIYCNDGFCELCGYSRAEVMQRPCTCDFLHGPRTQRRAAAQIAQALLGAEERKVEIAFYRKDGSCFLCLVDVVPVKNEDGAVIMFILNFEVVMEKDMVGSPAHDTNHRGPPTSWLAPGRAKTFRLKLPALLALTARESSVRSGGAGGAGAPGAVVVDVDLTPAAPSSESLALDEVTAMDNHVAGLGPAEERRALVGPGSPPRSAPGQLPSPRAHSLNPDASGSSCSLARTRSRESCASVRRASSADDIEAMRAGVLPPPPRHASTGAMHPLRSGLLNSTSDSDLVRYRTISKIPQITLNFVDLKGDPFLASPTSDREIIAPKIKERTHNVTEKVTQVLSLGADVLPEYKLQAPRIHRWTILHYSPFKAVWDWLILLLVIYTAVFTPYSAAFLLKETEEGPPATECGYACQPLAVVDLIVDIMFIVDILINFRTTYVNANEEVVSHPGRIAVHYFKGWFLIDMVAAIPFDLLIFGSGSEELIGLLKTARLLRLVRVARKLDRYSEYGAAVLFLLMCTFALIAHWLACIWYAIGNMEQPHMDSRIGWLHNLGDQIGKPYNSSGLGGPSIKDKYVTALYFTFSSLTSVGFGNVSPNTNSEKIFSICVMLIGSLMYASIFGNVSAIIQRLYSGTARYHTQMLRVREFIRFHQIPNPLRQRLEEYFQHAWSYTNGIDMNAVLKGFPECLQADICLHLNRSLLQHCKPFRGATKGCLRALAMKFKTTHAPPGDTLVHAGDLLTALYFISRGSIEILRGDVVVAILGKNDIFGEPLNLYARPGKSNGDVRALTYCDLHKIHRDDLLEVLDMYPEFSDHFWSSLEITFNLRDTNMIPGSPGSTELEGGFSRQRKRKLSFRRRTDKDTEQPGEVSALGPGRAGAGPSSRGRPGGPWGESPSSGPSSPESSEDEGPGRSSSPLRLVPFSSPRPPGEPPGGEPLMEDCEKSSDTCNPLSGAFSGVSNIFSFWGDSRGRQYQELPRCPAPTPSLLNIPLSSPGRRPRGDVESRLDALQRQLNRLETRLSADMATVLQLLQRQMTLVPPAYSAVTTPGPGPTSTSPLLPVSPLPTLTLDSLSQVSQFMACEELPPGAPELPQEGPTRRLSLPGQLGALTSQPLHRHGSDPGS
KCNK3 block: human KCNK3 channel inhibition, primary screen | O14649 | CHO-KCNK3 thallium flux, FluxOR fluorescence; hits give low values | B-score at 10 µM | 0.84% of 340,000 active;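 active = B-score under library mean minus 4 SD, starting fluorescence ratio at most library mean plus 5 SD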;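 note: more negative B-score means stronger inhibition of thallium flux through KCNK3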
KCNK9 block: inhibitors of human KCNK9 two-pore domain potassium channel | AID 488922 | 1.2% of 310,000 active | HEK293 KCNK9, FluxOR thallium flux fluorescence; hits give low values | B-score at 10 µM | Q9NPC2;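 active = ratio B-score over 3 SD below the library mean, with starting fluorescence within 5 SD of its mean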;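 note: negative B-score means less thallium flux so channel inhibition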
KCNQ1 inh: inhibitors of human KCNQ1 potassium channel. P51787. CHO-K1 KCNQ1, FluxOR thallium flux fluorescence; hits give high values. B-score at 10 µM. 1.3% of 310,000 active. AID 2642;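 active = compounds whose thallium flux B-score, printed positive for inhibition, exceeds three library SD while starting fluorescence stays within three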;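 note: channel opened by potassium depolarization with thallium stimulus after 20 min compound exposure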
KCNK3 confirm: confirmation of human KCNK3 two-pore domain potassium channel inhibitors | 99% of 2,400 active | shares compounds with KCNK3 block | CHO-KCNK3 thallium flux, FluxOR fluorescence; 0% buffer, 100% carvedilol maximal block | ratio percent of control, % at 10 µM;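 active = ratio percent of control, averaged over triplicates, above buffer control mean plus 5 SD, cut at about 64% in these data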;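 note: ratio is the fluorescence rise from min to max over baseline after thallium stimulus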
KCNK3 uninduced: KCNK3 inhibitor counter-screen hit in non-induced cells | non-induced KCNK3 parental cells, FluxOR thallium flux; hits give low values | 40% of 2,400 active | AID 651747 | thallium flux ratio (lower = more inhibition) at 10 µM | shares compounds with KCNK3 block;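 active = thallium flux ratio, averaged over three wells, more than 5 SD below the buffer control mean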;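 note: host cells are CHO cells without KCNK3 induction; ratio is peak minus trough fluorescence over baseline then normalized to buffer controls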
The depositor's hits bear a star; i = inactive; x = no result shown. Compounds with a hit are over-represented: about 3.7% of the library has one in this group of screens.

SMILES	KCNQ1 act	Kir21 block	hERG protect	KCNK3 block	KCNK9 block	KCNQ1 inh	KCNK3 confirm	KCNK3 uninduced
CCOc1ccc(CN(C)c2nc(-c3cccnc3)nc3ccccc23)cc1OC	i	-0.26	-7	-16*	i	i	104*	i
Cc1ccc(NC(=O)c2cnccn2)cc1S(=O)(=O)N1CCCCCC1	x	x	x	i	x	x	x	x
Nc1nonc1-n1nnc(C(=O)N/N=C/c2cc(Br)ccc2O)c1CNc1ccccc1	i	-1.4	-23	-10*	i	i	82*	i
CCNC(=O)NC(=O)C(C)OC(=O)CCCSc1nc2ccccc2s1 (stereo not drawn)	i	1.3	-5	i	i	i	x	x
CCCC(C)NC(=O)CN1C(=O)NC2(CCc3ccccc32)C1=O (stereo not drawn)	i	-1.1	-9	i	i	i	x	x
CCC(=O)c1ccc(OCC(O)CNC(C)c2ccccc2)cc1 (stereo not drawn)	i	-1.7	-4	i	i	i	x	x
Cc1ccc2c(Cl)cc(Cl)c(OCC(=O)Nc3cc(S(=O)(=O)N(C)C)ccc3C)c2n1	i	1.5	-12	-9.1*	i	i	90*	0.15*
COc1ccc(C2C(C#N)=C(N)Oc3cc(O)ccc32)cc1Cl (stereo not drawn)	i	-2.9	-16	-9*	i	6*	110*	0.15*
COc1ccc(C(=O)n2nc(C)cc2C)cc1OC	i	-0.3	-5	i	i	i	x	x
Cc1cc(C2=NNC(=NC3CC3)SC2)c(C)n1-c1c(C)n(C)n(-c2ccccc2)c1=O	i	-0.8	-12	i	i	i	x	x
CC(=O)Nc1cccc(NC(=O)c2ccccc2OCc2ccccc2)c1	i	0.68	-9	-10*	i	i	111*	i
Cc1ccc(OC(=O)c2cccc(S(=O)(=O)N3CCCC3)c2)c(-n2nc3ccccc3n2)c1	i	-0.52	-6	-9.3*	i	i	110*	i
Cc1ccc(N(CC(=O)NC2CCCC2)C(=O)c2nsc(Cl)c2Cl)cc1	i	0.07	-12	i	i	i	x	x
CCOc1ccccc1NC(=S)NC(=O)CCCOc1ccc(Cl)cc1Cl	i	-0.62	2	-11*	i	i	109*	i
CC1Sc2ccc(S(=O)(=O)N(C)Cc3ccccc3)cc2NC1=O (stereo not drawn)	i	0.53	-5	-10*	i	i	93*	i
CN(Cc1cnn(C)c1)Cc1nc(Cc2ccccc2Cl)no1	i	-0.67	-5	i	i	i	x	x
CC(C)(C)C(=O)Nc1ccccc1C(=O)NCc1ccco1	i	-0.05	-13	-9.3*	i	i	65*	i
CCCCn1nc(NC(=O)c2cccs2)c2cc3ccccc3nc21	i	0.29	-30	-9.5*	i	i	118*	0.14*
Cc1ccc(NC2=NCC(=O)N2C2CCCC2)cc1	i	0.25	-9	i	i	i	x	x
COc1cc2nc(Nc3ccc(C)c(C)c3)nc(N)c2cc1OC	i	-4.7*	-16	-9.3*	i	i	114*	i
N#Cc1nc(COc2ccc(Cl)cc2)oc1NCc1ccc2c(c1)OCO2	i	0.57	-9	-11*	i	i	138*	0.16*
COc1cc(CN(C)Cc2cc(=O)oc3cc(C)c(Cl)cc23)ccc1OC(F)F	i	-0.06	-8	-10*	i	i	106*	i
Cc1ccc(C(=O)NCc2ccco2)cc1S(=O)(=O)N1CCCCC1	i	0.14	2	i	i	i	x	x
COc1ccc(N=c2cc(-c3ccc(O)cc3)oc3ccccc23)cc1	i	1.1	-21	i	i	i	x	x
CCC(C(=O)N/N=C(\C)c1cccnc1)c1ccccc1 (stereo not drawn)	i	2.1	-12	i	i	i	x	x
SMILES	KCNQ1 act	Kir21 block	hERG protect	KCNK3 block	KCNK9 block	KCNQ1 inh	KCNK3 confirm	KCNK3 uninduced
N#CCC(=O)N/N=C/c1c(-c2ccccc2)n(-c2ccccc2)c2ccccc12	i	-0.12	-7	-9.6*	i	i	97*	i
CCCCn1c(N)c(N(CCOC)C(=O)COc2ccc(OCC)cc2)c(=O)[nH]c1=O	i	1.6	-11	i	i	i	x	x
CCC1CCCCN1S(=O)(=O)c1ccc(NC(=O)c2ccncc2)cc1 (stereo not drawn)	i	0.18	-6	-10*	i	i	121*	i
CCOc1ccc(OCC)c(NC(=O)CN2CCN(CC(=O)NC(C)C)CC2)c1	i	-0.05	-10	i	i	i	x	x
COc1ccc(Sc2ccc(NC(=O)c3ccccc3Cl)cc2C#N)cc1	i	0.41	-7	-12*	i	i	106*	0.15*
COc1ccc(-c2csc3nc(-c4cccnc4)nc(Cl)c23)cc1OC	i	0.08	-15	-8.7*	i	i	101*	0.15*
CSc1ccc(CNC(=O)CCn2ccc3cc(S(=O)(=O)N4CCCC4)ccc32)cc1	i	-0.84	-5	-9.9*	i	i	119*	0.16*
COc1ccc(CC(C)Nc2cccc(SC)c2)cc1 (stereo not drawn)	i	-0.93	-9	i	i	i	x	x
CSc1ccc(S(=O)(=O)NCC(=O)OCC(=O)N(C)CC(=O)Nc2ccc(F)cc2)cc1[N+](=O)[O-]	x	x	x	i	x	x	x	x
Cc1ccccc1-n1c(=O)c2ccccc2n2nnnc12	i	-0.16	-8	i	i	i	x	x
C=CCC1C=C(Cc2ccccc2)CC(CC=C)N1 (stereo not drawn)	i	-4.1	-5	i	i	i	x	x
C#CCNC(=O)C1=C[C@@H](c2ccc(Br)cc2)C[C@@H](OCc2ccc(CO)cc2)O1	i	-0.36	-11	i	i	i	x	x
OCc1c(OCc2cccc(F)c2)ccc2ccccc12	i	1.1	-7	-9.5*	i	i	97*	i
COc1ccc(/C=C2\SC(=S)NC2=O)cc1OS(=O)(=O)c1ccc(NC(C)=O)cc1	i	0.57	-26	-10*	i	13*	124*	i
